Results: ChEMBL document CHEMBL3102840, “Synthesis and anti-proliferative activity of aromatic substituted 5-((1-benzyl-1H-indol-3-yl)methylene)-1,3-dimethylpyrimidine-2,4,6(1H,3H,5H)-trione analogs against human tumor cell lines” (2014)

Columns and labels:
Type in all cases: functional
[1] = Cytotoxicity against human NCI-ADR-RES cells after 48 hrs by SRB assay
In short: (§1)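 Five-dose run from the sixty-line panel, at 10−4, 10−5, 10−6, 10−7 and 10−8 M. SRB-stain OD is read just before compound addition, after 48 hrs of exposure, and in vehicle controls, giving percentage growth; negative growth indicates cytotoxicity. GI50 is the concentration giving 50% reduction in net protein increase versus control cells. LC50 is the concentration lethal to 50% of cells.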

HOP-62 = test: Cytotoxicity against human HOP62 cells after 48 hrs by SRB assay; details: HOP-62, 48 h; in short: as §1
IGROV-1 = test: Cytotoxicity against human IGROV1 cells after 48 hrs by SRB assay; details: IGROV-1, 48 h; in short: as §1
NCI-H23 = test: Cytotoxicity against human NCI-H23 cells after 48 hrs by SRB assay; details: NCI-H23, 48 h; in short: as §1
SR = test: Cytotoxicity against human SR cells after 48 hrs by SRB assay; in short: as §1
786-0 = test: Cytotoxicity against human 786-0 cells after 48 hrs by SRB assay; details: 786-0, 48 h; in short: as §1
[2] = Cytotoxicity against human OVCAR5 cells after 48 hrs by SRB assay; details: OVCAR-5, 48 h; in short: as §1
COLO 205 = test: Cytotoxicity against human COLO205 cells after 48 hrs by SRB assay; details: COLO 205, 48 h; in short: as §1
NCI-H226 [3] = test: Cytotoxicity against human NCI-H226 cells after 48 hrs by SRB assay; details: NCI-H226, 48 h; in short: as §1
HCT-116 = test: Cytotoxicity against human HCT116 cells after 48 hrs by SRB assay; details: HCT-116, 48 h; in short: as §1
MDA-MB-468 [4] = test: Cytotoxicity against human MDA-MB-468 cells assessed as growth inhibition at 10 uM after 48 hrs by SRB assay; details: MDA-MB-468, 48 h, read-out: GI
In short: (§2)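 Single-dose screen at 10µM across the sixty-cell-line panel. Percentage growth is derived from SRB-stain OD taken just before compound exposure, after 48 hrs exposure, and in vehicle-treated controls. Negative values indicate cytotoxicity.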

UACC-62 = test: Cytotoxicity against human UACC62 cells after 48 hrs by SRB assay; details: UACC-62, 48 h; in short: as §1
MDA-MB-468 [5] = test: Cytotoxicity against human MDA-MB-468 cells after 48 hrs by SRB assay; details: MDA-MB-468, 48 h; in short: as §1
SW-620 = test: Cytotoxicity against human SW620 cells after 48 hrs by SRB assay; details: SW-620, 48 h; in short: as §1
LOX IMVI = test: Cytotoxicity against human LOXIMVI cells after 48 hrs by SRB assay; in short: as §1
A498 [6] = test: Cytotoxicity against human A498 cells assessed as growth inhibition at 10 uM after 48 hrs by SRB assay; details: A498, 48 h, read-out: GI; in short: as §2
SK-MEL-2 = test: Cytotoxicity against human SK-MEL-2 cells after 48 hrs by SRB assay; details: SK-MEL-2, 48 h; in short: as §1
BT-549 = test: Cytotoxicity against human BT549 cells after 48 hrs by SRB assay; details: BT-549, 48 h; in short: as §1
A498 [7] = test: Cytotoxicity against human A498 cells after 48 hrs by SRB assay; details: A498, 48 h; in short: as §1
TK-10 [8] = test: Cytotoxicity against human TK10 cells after 48 hrs by SRB assay; details: TK-10, 48 h; in short: as §1
T47D = test: Cytotoxicity against human T47D cells after 48 hrs by SRB assay; in short: as §1
[9] = Cytotoxicity against human OVCAR5 cells assessed as growth inhibition at 10 uM after 48 hrs by SRB assay; details: OVCAR-5, 48 h, read-out: GI; in short: as §2
K562 = test: Cytotoxicity against human K562 cells after 48 hrs by SRB assay; details: K562, 48 h, read-out: LC50 (the source's name); in short: as §1
NCI-H226 [10] = test: Cytotoxicity against human NCI-H226 cells assessed as growth inhibition at 10 uM after 48 hrs by SRB assay; details: NCI-H226, 48 h, read-out: GI; in short: as §2
SF-295 = test: Cytotoxicity against human SF295 cells after 48 hrs by SRB assay; details: SF-295, 48 h; in short: as §1
SN12C = test: Cytotoxicity against human SN12C cells after 48 hrs by SRB assay; in short: as §1
SNB-19 = test: Cytotoxicity against human SNB19 cells after 48 hrs by SRB assay; details: SNB-19, 48 h; in short: as §1
[11] = Cytotoxicity against human UACC257 cells after 48 hrs by SRB assay; details: UACC-257, 48 h; in short: as §1
OVCAR-8 = test: Cytotoxicity against human OVCAR8 cells after 48 hrs by SRB assay; details: OVCAR-8, 48 h; in short: as §1
TK-10 [12] = test: Cytotoxicity against human TK10 cells assessed as growth inhibition at 10 uM after 48 hrs by SRB assay; details: TK-10, 48 h, read-out: GI; in short: as §2
SK-OV-3 = test: Cytotoxicity against human SKOV3 cells after 48 hrs by SRB assay; details: SK-OV-3, 48 h; in short: as §1
SK-MEL-5 = test: Cytotoxicity against human SK-MEL-5 cells after 48 hrs by SRB assay; details: SK-MEL-5, 48 h; in short: as §1
RXF 393 = test: Cytotoxicity against human RXF393 cells after 48 hrs by SRB assay; details: RXF 393, 48 h; in short: as §1
MDA-MB-435 = test: Cytotoxicity against human MDA-MB-435 cells after 48 hrs by SRB assay; details: MDA-MB-435, 48 h; in short: as §1
MCF7 = test: Cytotoxicity against human MCF7 cells after 48 hrs by SRB assay; details: MCF7, 48 h; in short: as §1
MDA-MB-231 = test: Cytotoxicity against human MDA-MB-231 cells after 48 hrs by SRB assay; details: MDA-MB-231, 48 h; in short: as §1
NCI-H460 = test: Cytotoxicity against human NCI-H460 cells after 48 hrs by SRB assay; details: NCI-H460, 48 h; in short: as §1
[13] = read-out: LC50 (the source's name)

Compound: CN1C(=O)C(=Cc2cn(Cc3ccc(F)cc3)c3ccccc23)C(=O)N(C)C1=O
- GI50 [1]: > 100 µM
- CC50 [1, 13]: > 100 µM
- GI50 (HOP-62): 7.7 µM
- CC50 (HOP-62; [13]): > 100 µM
- GI50 (IGROV-1): 4.33 µM
- CC50 (IGROV-1; [13]): > 100 µM
- GI50 (NCI-H23): 51.5 µM
- LC50 (NCI-H23): > 100 µM
- GI50 (SR): > 100 µM
- LC50 (lethal concentration, 50%) (SR): > 100 µM
- GI50 (786-0): 22.7 µM
- LC50 (786-0): > 100 µM
- GI50 [2]: 0.11 µM
- CC50 [2, 13]: > 100 µM
- GI50 (COLO 205): 1.44 µM
- CC50 (COLO 205; [13]): > 100 µM
- GI50 (NCI-H226 [3]): 2.56 µM
- CC50 (NCI-H226 [3]; [13]): > 100 µM
- GI50 (HCT-116): 6.26 µM
- LC50 (HCT-116): > 100 µM
- inhibition of growth at 10 µM (MDA-MB-468 [4]): -71%
- GI50 (UACC-62): 2.89 µM
- LC50 (UACC-62): > 100 µM
- GI50 (MDA-MB-468 [5]): 0.03 µM
- LC50 (MDA-MB-468 [5]): 0.5 µM
- GI50 (SW-620): > 100 µM
- CC50 (SW-620; [13]): > 100 µM
- GI50 (LOX IMVI): > 100 µM
- CC50 (LOX IMVI; [13]): > 100 µM
- inhibition of growth at 10 µM (A498 [6]): -85%
- GI50 (SK-MEL-2): 6.35 µM
- GI50 (BT-549): 24.1 µM
- CC50 (BT-549; [13]): > 100 µM
- GI50 (A498 [7]): 0.07 µM
- LC50 (A498 [7]): 0.67 µM
- GI50 (TK-10 [8]): 0.59 µM
- CC50 (TK-10 [8]; [13]): > 100 µM
- GI50 (T47D): 5.38 µM
- LC50 (T47D): > 100 µM
- inhibition of growth at 10 µM [9]: -33%
- CC50 (K562): > 100 µM
- inhibition of growth at 10 µM (NCI-H226 [10]): -78%
- GI50 (SF-295): 1.97 µM
- LC50 (SF-295): > 100 µM
- GI50 (SN12C): > 100 µM
- CC50 (SN12C; [13]): > 100 µM
- GI50 (SNB-19): 26.7 µM
- LC50 (SNB-19): > 100 µM
- GI50 [11]: 2.52 µM
- CC50 [11, 13]: > 100 µM
- GI50 (OVCAR-8): > 100 µM
- CC50 (OVCAR-8; [13]): > 100 µM
- inhibition of growth at 10 µM (TK-10 [12]): -15%
- GI50 (SK-OV-3): 15.3 µM
- LC50 (SK-OV-3): > 100 µM
- GI50 (SK-MEL-5): > 100 µM
- LC50 (SK-MEL-5): > 100 µM
- GI50 (RXF 393): 14.9 µM
- LC50 (lethal concentration, 50%) (RXF 393): > 100 µM
- GI50 (MDA-MB-435): > 100 µM
- LC50 (MDA-MB-435): > 100 µM
- GI50 (MCF7): > 100 µM
- LC50 (MCF7): > 100 µM
- GI50 (MDA-MB-231): 23.6 µM
- CC50 (MDA-MB-231; [13]): > 100 µM
- GI50 (NCI-H460): 0.37 µM
- CC50 (NCI-H460; [13]): > 100 µM
